pKi: −log10 of the molar value. Non-standard residues stand in square brackets, D forms with d. Residues, ends and D or L forms follow the SMILES beside them. Groups on a side chain read outwards from the residue. ξ: configuration not given here. *: point of attachment. Phe(4-Br) = N[C@@H](Cc1ccc(Br)cc1)C(=O)O; Phe(4-Cl) = N[C@@H](Cc1ccc(Cl)cc1)C(=O)O; Phe(4-NH2) = Nc1ccc(C[C@H](N)C(=O)O)cc1; 2Nal = N[C@@H](Cc1ccc2ccccc2c1)C(=O)O; hArg = N=C(N)NCCCC[C@H](N)C(=O)O; hPhe = N[C@@H](CCc1ccccc1)C(=O)O; Cha = N[C@@H](CC1CCCCC1)C(=O)O; Phg = N[C@H](C(=O)O)c1ccccc1; Nle = CCCC[C@H](N)C(=O)O; Dab = NCC[C@H](N)C(=O)O; Nva = CCC[C@H](N)C(=O)O; Dap = NC[C@H](N)C(=O)O; ξDab = NCCC(N)C(=O)O; ξDap = NCC(N)C(=O)O; Bn = c1ccc(C*)cc1
Columns and labels:
[1] = Inhibition of HIV1 HXB2 protease […], L90M mutant at 100 uM; design: species or system Human immunodeficiency virus 1
Method in brief: (§1)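 Mutant HIV-1 HXB2 protease clones (I84V, L90M, or I84V+L90M), 70 ng per 100 µL reaction. Buffer: 0.1 M acetic acid, 1.1 M NaCl, pH 5.0. Enzyme preincubated 10 min at 37 °C with hexapeptide (11 twofold dilutions from 100 µM). Substrate (2.25 µg) then added and reacted 30 min at 37 °C. Fluorescence read every 60 s (ex 355/em 490 nm) against a no-inhibitor control.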

Protease [2] = target: T1, Protease (Human immunodeficiency virus 1, UniProt Q9YQ12); experiment: Inhibition of wild type HIV1 HXB2 protease at 100 uM
[3] = Inhibition of HIV1 HXB2 protease […] mutant at 100 uM; design: species or system Human immunodeficiency virus 1; method in brief: as §1
[4] = target: T2, Human immunodeficiency virus type 1 protease (Human immunodeficiency virus 1, UniProt Q72874, L90M); experiment: Inhibition of HIV1 HXB2 protease L90M mutant at 100 uM; method in brief: as §1
Protease [5] = target: T1, Protease; experiment: Inhibition of wild type HIV1 HXB2 protease
Method in brief: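 HXB2 HIV-1 protease clone (35 ng per 100 µL) in 0.1 M acetic acid, 1.1 M NaCl, pH 5.0. Hexapeptide was preincubated with enzyme for 10 min at 37 °C. Substrate (2.25 µg) was then added and fluorescence (ex 355/em 490 nm) read over 30 min at 37 °C. Eleven twofold dilutions from 100 µM; 1 mM stocks in DMSO/water 1:2. Protease-plus-substrate control without inhibitor.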

[6] = Inhibition of HIV1 HXB2 protease 184V mutant; design: species or system Human immunodeficiency virus 1; method in brief: as §1
[7] = Inhibition of HIV1 HXB2 protease […], L90M mutant; design: species or system Human immunodeficiency virus 1; method in brief: as §1
[8] = target: T2, Human immunodeficiency virus type 1 protease; experiment: Inhibition of HIV1 HXB2 protease L90M mutant; method in brief: as §1

T1 sequence (Q9YQ12 whole entry): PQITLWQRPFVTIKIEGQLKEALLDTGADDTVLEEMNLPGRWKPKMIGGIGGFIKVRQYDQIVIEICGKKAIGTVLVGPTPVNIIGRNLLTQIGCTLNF

SMILES | Ki [1] | Ki (Protease [2]) | Ki [3] | Ki [4] | pKi (Protease [5]) | pKi [6] | pKi [7] | pKi [8]
CC(=O)N[C@@H](Cc1ccc(O)cc1)C(=O)N[C@@H](C)C(=O)N[C@H](C(=O)N1CCC[C@H]1C(=O)NCC(=O)N[C@H](C(=O)O)[C@H](C)O)[C@H](C)O | Not Active | Not Active | Not Active | Not Active |  |  |  | 
CC(=O)N[C@@H](C)C(=O)N[C@@H](Cc1cnc[nH]1)C(=O)N[C@@H](Cc1ccc(O)cc1)C(=O)N[C@@H](C)C(=O)N[C@H](C(=O)N[C@@H](Cc1cnc[nH]1)C(=O)O)[C@@H](C)O (Ac-AHYATH-OH) | Not Active | Not Active | Not Active | Not Active |  |  |  | 
CC(=O)N[C@@H](CC(=O)O)C(=O)NCC(=O)NCC(=O)N[C@@H](C)C(=O)N[C@@H](CC(C)C)C(=O)N[C@@H](CO)C(=O)O (Ac-DGGALS-OH) | Not Active | Not Active | Not Active | Not Active |  |  |  | 
CC(=O)NCC(=O)N[C@H](C(=O)N[C@@H](C)C(=O)N[C@@H](Cc1ccc(O)cc1)C(=O)N[C@@H](CO)C(=O)N[C@@H](CS)C(=O)O)[C@@H](C)O (Ac-GTAYSC-OH) | Not Active | Not Active | Not Active | Not Active |  |  |  | 
CC(=O)N1CCC[C@H]1C(=O)N[C@@H](Cc1ccc(O)cc1)C(=O)N[C@@H](C)C(=O)NCC(=O)N[C@@H](C)C(=O)N[C@@H](CCC(N)=O)C(=O)O (Ac-PYAGAQ-OH) | Not Active | Not Active | Not Active | Not Active |  |  |  | 
CC(=O)N[C@@H](CO)C(=O)N1CCC[C@H]1C(=O)N[C@@H](C)C(=O)N[C@H](C(=O)N[C@@H](CCC(=O)O)C(=O)N[C@@H](C)C(=O)O)[C@@H](C)O (Ac-SPATEA-OH) | Not Active | Not Active | Not Active | Not Active |  |  |  | 
CC(=O)N[C@@H](CO)C(=O)N[C@H](C(=O)N[C@@H](CCCNC(=N)N)C(=O)N[C@@H](CS)C(=O)N[C@@H](CO)C(=O)N[C@@H](Cc1c[nH]c2ccccc12)C(=O)O)C(C)C (Ac-SVRCSW-OH) | Not Active | Not Active | Not Active | Not Active |  |  |  | 
CC(=O)N[C@H](C(=O)N[C@@H](C)C(=O)N[C@@H](C)C(=O)NCC(=O)N[C@@H](CCCNC(=N)N)C(=O)N[C@H](C(=O)O)[C@@H](C)O)[C@@H](C)O (Ac-TAAGRT-OH) | Not Active | Not Active | Not Active | Not Active |  |  |  | 
CC(=O)N[C@H](C(=O)N[C@@H](CC(N)=O)C(=O)N[C@H](C(=O)N[C@H](C(=O)N[C@@H](C)C(=O)N[C@@H](CC(=O)O)C(=O)O)[C@@H](C)O)[C@@H](C)O)[C@@H](C)O (Ac-TNTTAD-OH) | Not Active | Not Active | Not Active | Not Active |  |  |  | 
CC[C@H](C)[C@H](NC(=O)[C@H](Cc1cnc[nH]1)NC(=O)[C@H](C)NC(=O)[C@H](CO)NC(=O)[C@H](CCCNC(=N)N)NC(=O)[C@@H](NC(C)=O)C(C)C)C(=O)O (Ac-VRSAHI-OH) | Not Active | Not Active | Not Active | Not Active |  |  |  | 
CCC[C@H](NC(=O)[C@H](Cc1ccc(O)cc1)NC(=O)[C@H](CCCCNC(=N)N)NC(=O)[C@H](CCSC)NC(=O)[C@@H](NC(=O)[C@@H](N)Cc1ccc2ccccc2c1)C(C)C)C(=O)O (H-[2Nal]VM[hArg]Y[Nva]-OH) |  |  |  |  | 5.27 | 4.70 | 5.12 | 5.16
CCCC[C@H](NC(=O)[C@H](Cc1ccc(OCc2ccccc2)cc1)NC(=O)[C@H](Cc1ccc(N)cc1)NC(=O)[C@H](CCCCN)NC(=O)[C@H](CC1CCCCC1)NC(=O)[C@@H](N)Cc1ccc2ccccc2c1)C(=O)O (H-[2Nal][Cha]K[Phe(4-NH2)]Y(Bn)[Nle]-OH) |  |  |  |  | 4.62 | 4.50 | 4.25 | 5.04
CSCC[C@H](NC(=O)[C@H](CC1CCCCC1)NC(=O)[C@@H](N)Cc1ccc2ccccc2c1)C(=O)N[C@@H](CCC(=O)O)C(=O)N[C@H](C(=O)N[C@@H](CC1CCCCC1)C(=O)O)c1ccccc1 (H-[2Nal][Cha]ME[Phg][Cha]-OH) |  |  |  |  | 5.26 | 5.41 | 5.57 | 5.62
CCCC[C@H](NC(=O)[C@@H](N)Cc1ccc2ccccc2c1)C(=O)NCC[C@H](N)C(=O)N[C@@H](CCC(=O)O)C(=O)N[C@@H](CCc1ccccc1)C(=O)N[C@@H](CCC)C(=O)O (H-[Dab]([Nle-2Nal])E[hPhe][Nva]-OH) | Not Active |  | Not Active |  | 4.66 |  |  | 4.78
CC(C)C[C@H](NC(=O)[C@H](Cc1ccccc1)NC(=O)[C@H](CCCCNC(=N)N)NC(=O)[C@@H](N)CNC(=O)[C@H](CC1CCCCC1)NC(=O)[C@@H](N)CCc1ccccc1)C(=O)O (H-[Dap]([Cha-hPhe])[hArg]FL-OH) | Not Active |  | Not Active |  | 5.34 |  |  | 4.58
CCC[C@H](NC(=O)[C@H](Cc1ccc2ccccc2c1)NC(=O)[C@H](CCCCNC(=N)N)NC(=O)[C@@H](N)CNC(=O)[C@H](CCC)NC(=O)[C@@H](N)CCc1ccccc1)C(=O)O (H-[Dap]([Nva-hPhe])[hArg][2Nal][Nva]-OH) |  |  |  |  | 5.28 | 4.88 | 4.80 | 4.63
NC(CCNC(=O)[C@H](CC1CCCCC1)NC(=O)[C@@H](N)Cc1ccc(Cl)cc1)C(=O)N[C@@H](CCC(=O)O)C(=O)N[C@@H](Cc1ccccc1)C(=O)N[C@@H](CC1CCCCC1)C(=O)O (stereo not given in full) (H-[ξDab]([Cha-Phe(4-Cl)])EF[Cha]-OH) | Not Active |  | Not Active |  | 5.42 |  |  | 4.51
N=C(N)NCCC[C@H](NC(=O)C(N)CCNC(=O)[C@H](CC1CCCCC1)NC(=O)[C@@H](N)CCc1ccccc1)C(=O)N[C@@H](CCc1ccccc1)C(=O)N[C@@H](CC1CCCCC1)C(=O)O (stereo not given in full) (H-[ξDab]([Cha-hPhe])R[hPhe][Cha]-OH) | Not Active |  | Not Active |  | 5.70 |  |  | 4.32
CCC[C@H](NC(=O)[C@H](Cc1ccc2ccccc2c1)NC(=O)[C@H](CCC(=O)O)NC(=O)C(N)CNC(=O)[C@H](CC1CCCCC1)NC(=O)[C@@H](N)Cc1ccc2ccccc2c1)C(=O)O (stereo not given in full) (H-[ξDap]([Cha-2Nal])E[2Nal][Nva]-OH) |  |  |  |  | 4.92 | 4.68 | 4.68 | 5.01
CC(C)C[C@H](NC(=O)[C@H](Cc1ccc(Br)cc1)NC(=O)[C@H](CCC(=O)O)NC(=O)C(N)CNC(=O)[C@H](CC1CCCCC1)NC(=O)[C@@H](N)Cc1ccc(Cl)cc1)C(=O)O (stereo partly drawn) (H-[ξDap]([Cha-Phe(4-Cl)])E[Phe(4-Br)]L-OH) |  |  |  |  | 5.26 | 4.42 | 4.46 | 4.80

Source: ChEMBL document CHEMBL1155257, “Proteochemometrics mapping of the interaction space for retroviral proteases and their substrates” (Bioorg Med Chem, 2009)
